Measurements as given in ChEMBL document CHEMBL5108036, “A concise SAR-analysis of antimicrobial cationic amphipathic barbiturates for an improved activity-toxicity profile” (Eur J Med Chem, 2022).

Tests used:
[1] = Selectivity index, ratio HC50 for hemolytic activity in human RBC to MIC for antibacterial activity against Escherichia coli ATCC 25922; format: toxicity; details: human red blood cells (erythrocytes)
In short: (§1)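 SI is the ratio of RBC lysis EC50 to MIC for each reference strain.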

[2] = Selectivity index, ratio HC50 for hemolytic activity in human RBC to MIC for antibacterial activity against Bacillus subtilis 168; format: toxicity; details: human red blood cells (erythrocytes); in short: as §1
[3] = Selectivity index, ratio HC50 for hemolytic activity in human RBC to MIC for antibacterial activity against Staphylococcus aureus ATCC 9144; format: toxicity; details: human red blood cells (erythrocytes); in short: as §1
Bacillus subtilis = assay: Antibacterial activity against Bacillus subtilis 168 incubated for 48 hrs and measured by broth microdilution assay; format: functional
In short: (§2)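 MICs in µg/mL were measured against the reference strains S. aureus ATCC 9144, B. subtilis 168, E. coli ATCC 25922 and P. aeruginosa ATCC 27853. Compounds were tested as di-TFA salts.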

Pseudomonas aeruginosa = assay: Antibacterial activity against Pseudomonas aeruginosa ATCC 27853 incubated for 48 hrs and measured by broth microdilution assay; format: functional; in short: as §2
Escherichia coli = assay: Antibacterial activity against Escherichia coli ATCC 25922 incubated for 48 hrs and measured by broth microdilution assay; format: functional; in short: as §2
[4] = (§3) Hemolytic activity in human RBC measured after 1 hr by microplate reader method; format: toxicity, cell-based, Erythrocyte; details: human, human red blood cells (erythrocytes)
In short: (§4)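 Human red blood cell lysis was used as the cytotoxicity read-out, expressed as EC50 in µg/mL. The highest concentration tested was 500 µM. Compounds were tested as di-TFA salts.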

Staphylococcus aureus = assay: Antibacterial activity against Staphylococcus aureus ATCC 9144 incubated for 48 hrs and measured by broth microdilution assay; format: functional; in short: as §2
[5] = Selectivity index, ratio HC50 for hemolytic activity in human RBC to MIC for antibacterial activity against Pseudomonas aeruginosa ATCC 27853; format: toxicity; details: human red blood cells (erythrocytes); in short: as §1
[6] = Solubility in pure water; format: physicochemical
Erythrocyte = assay: as §3; format: toxicity, cell-based; details: erythrocyte; in short: as §4

| Structure (SMILES) | selectivity ratio [1] | selectivity ratio [2] | selectivity ratio [3] | MIC (Bacillus subtilis) [µg/mL] | MIC (Pseudomonas aeruginosa) [µg/mL] | MIC (Escherichia coli) [µg/mL] | EC50 at 1 h [4] [µg/mL] | MIC (Staphylococcus aureus) [µg/mL] | selectivity ratio [5] | solubility [6] [µg/mL] | EC50 (Erythrocyte) [µg/mL] |
| --- | --- | --- | --- | --- | --- | --- | --- | --- | --- | --- | --- |
| NCCCCN1C(=O)N(CCCCN)C(=O)C(Cc2cc(Br)cc(Br)c2)(Cc2cc(Br)cc(Br)c2)C1=O.O=C(O)C(F)(F)F.O=C(O)C(F)(F)F | 20 | 40 | 20 | 2 | 8 | 4 | 79 | 4 | 10 | – | – |
| Cl.Cl.N=C(N)NCCCN1C(=O)N(CCCNC(=N)N)C(=O)C(Cc2cc(C(F)(F)F)cc(C(F)(F)F)c2)(Cc2cc(C(F)(F)F)cc(C(F)(F)F)c2)C1=O | – | – | – | – | – | 8 | – | 2 | – | ≤ 1000 | 118 |
| N=C(N)NCCCN1C(=O)N(CCCNC(=N)N)C(=O)C(Cc2ccc(Br)c(Cl)c2)(Cc2ccc(Br)c(Cl)c2)C1=O.O=C(O)C(F)(F)F.O=C(O)C(F)(F)F | – | – | – | 2 | 32 | 8 | 348 | 2 | – | < 1000 | – |
| C[N+](C)(C)CCCCN1C(=O)N(CCCC[N+](C)(C)C)C(=O)C(Cc2cc(Br)cc(Br)c2)(Cc2cc(Br)cc(Br)c2)C1=O.O=C([O-])C(F)(F)F.O=C([O-])C(F)(F)F | – | > 67 | > 135 | 8 | 256 | 128 | > 539 | 4 | – | – | – |
| O=C([O-])C(F)(F)F.O=C([O-])C(F)(F)F.O=C1N(CCCC[n+]2ccccc2)C(=O)C(Cc2cc(Br)cc(Br)c2)(Cc2cc(Br)cc(Br)c2)C(=O)N1CCCC[n+]1ccccc1 | > 70 | > 140 | > 280 | 4 | 128 | 8 | > 559 | 2 | – | – | – |
| N=C(N)NCCCN1C(=O)N(CCCNC(=N)N)C(=O)C(Cc2ccc(C(F)(F)F)cc2)(Cc2ccc(C(F)(F)F)cc2)C1=O.O=C(O)C(F)(F)F.O=C(O)C(F)(F)F | – | > 109 | > 54 | 4 | 256 | 128 | > 435 | 8 | – | – | – |
| Cl.Cl.NCCCN1C(=O)N(CCCN)C(=O)C(Cc2ccc(Br)c(Cl)c2)(Cc2ccc(Br)c(Cl)c2)C1=O | – | – | – | – | – | 8 | – | 8 | – | ≤ 1000 | 271 |
| N=C(N)NCCCCN1C(=O)N(CCCCNC(=N)N)C(=O)C(Cc2cc(Br)cc(Br)c2)(Cc2cc(Br)cc(Br)c2)C1=O.O=C(O)C(F)(F)F.O=C(O)C(F)(F)F | 32 | 32 | 32 | 2 | 8 | 2 | 62 | 2 | 8 | – | – |
| N=C(N)NCCCCN1C(=O)N(CCCCNC(=N)N)C(=O)C(Cc2cc(Br)cc(Br)c2)(Cc2ccc3ccccc3n2)C1=O.O=C(O)C(F)(F)F.O=C(O)C(F)(F)F (stereo not given) | – | 113 | 225 | 4 | 32 | 32 | 450 | 2 | – | – | – |
| Cl.Cl.NCCCN1C(=O)N(CCCN)C(=O)C(Cc2cc(C(F)(F)F)cc(C(F)(F)F)c2)(Cc2cc(C(F)(F)F)cc(C(F)(F)F)c2)C1=O | – | – | – | – | – | 8 | – | 8 | – | ≤ 1000 | 224 |
| N=C(N)NCCCN1C(=O)N(CCCNC(=N)N)C(=O)C(Cc2ccc(C(F)(F)F)cc2)(Cc2cc(Br)cc(Br)c2)C1=O.O=C(O)C(F)(F)F.O=C(O)C(F)(F)F (stereo not given) | – | – | – | 4 | 64 | 16 | > 480 | 4 | – | – | – |
| N[C@H]1C[C@@H](N2C(=O)N([C@H]3C[C@@H](N)C3)C(=O)C(Cc3cc(Br)cc(Br)c3)(Cc3cc(Br)cc(Br)c3)C2=O)C1.O=C(O)C(F)(F)F.O=C(O)C(F)(F)F | – | – | – | 4 | 8 | 4 | 50 | 8 | – | – | – |
| N=C(N)NCCCCN1C(=O)N(CCCCNC(=N)N)C(=O)C(Cc2ccc3ccccc3n2)(Cc2ccc3ccccc3n2)C1=O.O=C(O)C(F)(F)F.O=C(O)C(F)(F)F | – | – | – | 16 | > 256 | 128 | > 432 | 8 | – | – | – |
| N[C@H]1C[C@H](N2C(=O)N([C@H]3C[C@H](N)C3)C(=O)C(Cc3cc(Br)cc(Br)c3)(Cc3cc(Br)cc(Br)c3)C2=O)C1.O=C(O)C(F)(F)F.O=C(O)C(F)(F)F | – | – | – | 4 | 8 | 4 | 93 | 4 | – | – | – |
| NCCCCN1C(=O)N(CCCCN)C(=O)C(Cc2cc(Br)cc(Br)c2)(Cc2cc(C(F)(F)F)cc(C(F)(F)F)c2)C1=O.O=C(O)C(F)(F)F.O=C(O)C(F)(F)F | – | – | – | 2 | 8 | 8 | 93 | 8 | – | – | – |
| CC(C)(C)c1ccc(CC2(Cc3cc(Br)cc(Br)c3)C(=O)N(CCCCNC(=N)N)C(=O)N(CCCCNC(=N)N)C2=O)cc1.O=C(O)C(F)(F)F.O=C(O)C(F)(F)F (stereo not given) | – | – | – | 2 | 4 | 2 | 39 | 2 | – | – | – |
| NCCCN1C(=O)N(CCCN)C(=O)C(Cc2cc(C(F)(F)F)cc(C(F)(F)F)c2)(Cc2cc(C(F)(F)F)cc(C(F)(F)F)c2)C1=O.O=C(O)C(F)(F)F.O=C(O)C(F)(F)F | 23 | 46 | 23 | 4 | 8 | 8 | 176 | 8 | 23 | < 1000 | – |
| N=C(N)NCCCCN1C(=O)N(CCCCNC(=N)N)C(=O)C(Cc2cc(Br)cc(Br)c2)(Cc2cc(C(F)(F)F)cc(C(F)(F)F)c2)C1=O.O=C(O)C(F)(F)F.O=C(O)C(F)(F)F (stereo not given) | – | – | – | 2 | 4 | 2 | 36 | 2 | – | – | – |
| NCCCN1C(=O)N(CCCN)C(=O)C(Cc2ccc(Br)c(Cl)c2)(Cc2ccc(Br)c(Cl)c2)C1=O.O=C(O)C(F)(F)F.O=C(O)C(F)(F)F | 40 | 81 | 40 | 4 | 16 | 8 | 323 | 8 | 20 | < 1000 | – |
| N=C(N)NCCCN1C(=O)N(CCCNC(=N)N)C(=O)C(Cc2ccc3cc(Br)ccc3n2)(Cc2ccc3cc(Br)ccc3n2)C1=O.O=C(O)C(F)(F)F.O=C(O)C(F)(F)F | – | > 124 | > 62 | 4 | > 128 | 64 | > 497 | 8 | – | – | – |
| CC(C)(C)c1ccc(CC2(Cc3cc(Br)cc(Br)c3)C(=O)N(CCCNC(=N)N)C(=O)N(CCCNC(=N)N)C2=O)cc1.O=C(O)C(F)(F)F.O=C(O)C(F)(F)F (stereo not given) | 85 | 169 | 169 | 1 | 16 | 2 | 169 | 1 | 11 | – | – |
| NCCCCN1C(=O)N(CCCCN)C(=O)C(Cc2cc(Br)c(Br)cc2Br)(Cc2cc(Br)c(Br)cc2Br)C1=O.O=C(O)C(F)(F)F.O=C(O)C(F)(F)F | – | – | – | 4 | 8 | 8 | 27 | 4 | – | – | – |
| NCCCCN1C(=O)N(CCCCN)C(=O)C(Cc2cc(Br)cc(Br)c2)(Cc2ccc3ccccc3n2)C1=O.O=C(O)C(F)(F)F.O=C(O)C(F)(F)F | – | – | – | 8 | 256 | 128 | > 444 | 32 | – | – | – |
| CC(C)(C)c1ccc(CC2(Cc3cc(Br)cc(Br)c3)C(=O)N(CCCCN)C(=O)N(CCCCN)C2=O)cc1.O=C(O)C(F)(F)F.O=C(O)C(F)(F)F | – | – | – | 4 | 8 | 8 | 82 | 4 | – | – | – |
| NCCCCCCN1C(=O)N(CCCCCCN)C(=O)C(Cc2cc(Br)cc(Br)c2)(Cc2cc(Br)cc(Br)c2)C1=O.O=C(O)C(F)(F)F.O=C(O)C(F)(F)F | – | – | – | 4 | 16 | 4 | 30 | 4 | – | – | – |
| NCCCN1C(=O)N(CCCN)C(=O)C(Cc2ccc(C(F)(F)F)cc2)(Cc2cc(Br)cc(Br)c2)C1=O.O=C(O)C(F)(F)F.O=C(O)C(F)(F)F | – | – | – | 8 | 32 | 16 | > 438 | 32 | – | – | – |
| N=C(N)NCCCN1C(=O)N(CCCNC(=N)N)C(=O)C(Cc2cc(Br)cc(Br)c2)(Cc2cc(Br)cc(Br)c2)C1=O.O=C(O)C(F)(F)F.O=C(O)C(F)(F)F | 47 | 93 | 93 | 2 | 8 | 4 | 187 | 2 | 23 | – | – |
| N=C(N)NCCN1C(=O)N(CCNC(=N)N)C(=O)C(Cc2cc(Br)cc(Br)c2)(Cc2cc(Br)cc(Br)c2)C1=O.O=C(O)C(F)(F)F.O=C(O)C(F)(F)F | – | – | – | 2 | 16 | 4 | 164 | 2 | – | – | – |
